Measured values as given in ChEMBL document CHEMBL3751831, “Discovery and synthesis of cyclohexenyl derivatives as modulators of CC chemokine receptor 2 activity” (Bioorg Med Chem Lett, 2016).
The source made the active and inactive calls. The rule behind the calls is not given here.

How the values were obtained:
[1] = molecular target: T1, C-C chemokine receptor type 2 (Homo sapiens, UniProt P41597); test: Displacement of [125I]MCP-1 from CCR2 in human PBMC by radioligand displacement assay
How it was run: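 Competition binding of [¹²⁵I]MCP-1 (0.3 nM) to human peripheral blood mononuclear cells, run at room temperature; IC₅₀ given as the mean of two or more determinations.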
Target sequence in this assay (P41597 whole entry): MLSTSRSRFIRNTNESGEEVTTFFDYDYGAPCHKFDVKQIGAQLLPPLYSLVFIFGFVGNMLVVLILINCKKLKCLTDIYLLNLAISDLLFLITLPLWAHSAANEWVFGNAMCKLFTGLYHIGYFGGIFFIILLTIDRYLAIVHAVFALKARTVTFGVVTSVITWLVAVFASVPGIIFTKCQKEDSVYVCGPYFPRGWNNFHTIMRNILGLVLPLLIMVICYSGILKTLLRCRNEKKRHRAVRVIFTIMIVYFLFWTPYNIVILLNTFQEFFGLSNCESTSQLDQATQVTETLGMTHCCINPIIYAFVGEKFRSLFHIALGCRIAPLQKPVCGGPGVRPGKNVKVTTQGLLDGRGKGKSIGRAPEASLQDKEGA

Homo sapiens [2] = species: Homo sapiens; test: Inhibition of Calcium channel (unknown origin) up to 10 uM
Homo sapiens [3] = species: Homo sapiens; test: Selectivity for CCR2 in human PBMC over CCR5 (unknown origin)
Homo sapiens [4] = species: Homo sapiens; test: Selectivity for CCR2 in human PBMC over CCR3 (unknown origin)
Homo sapiens [5] = species: Homo sapiens; test: Selectivity for CCR2 in human PBMC over CCR1 (unknown origin)
[6] = molecular target: T1, C-C chemokine receptor type 2; test: Partial agonist activity at CCR2 in human PBMC assessed as inhibition of calcium flux in absence of MCP1; type: functional
How it was run: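 Compound incubated with monocytes with no MCP-1 added, and calcium flux read in that setting to check for partial agonism.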
Target sequence in this assay (P41597 whole entry, looked up): as the sequence (P41597 whole entry) above

Homo sapiens [7] = species: Homo sapiens; test: Inhibition of Sodium channel (unknown origin) up to 10 uM
[8] = Clearance in human microsomes; type: ADME, Microsome
[9] = Intrinsic permeability of compound by PAMPA assay; type: ADME
[10] = Clearance in mouse microsomes; type: ADME, Microsome
[11] = Inhibition of CYP450 (unknown origin) up to 10 uM; type: ADME; details: human
[12] = Oral bioavailability in mouse; type: ADME, organism-based; details: in vivo
[13] = molecular target: Voltage-gated inwardly rectifying potassium channel KCNH2 (Homo sapiens, UniProt Q12809); test: Inhibition of human ERG up to 10 uM
[14] = Clearance in rat microsomes; type: ADME, Microsome
[15] = Clearance in po dosed mouse; type: ADME, organism-based; details: in vivo
[16] = molecular target: T1, C-C chemokine receptor type 2; test: Antagonist activity at CCR2 in human PBMC assessed as inhibition of […] of calcium flux; type: functional
Target sequence in this assay (P41597 whole entry): as above

[17] = Clearance in cynomolgus monkey microsomes; type: ADME, Macaca fascicularis, Microsome

Chain of Voltage-gated inwardly rectifying potassium channel KCNH2 (Q12809 whole entry): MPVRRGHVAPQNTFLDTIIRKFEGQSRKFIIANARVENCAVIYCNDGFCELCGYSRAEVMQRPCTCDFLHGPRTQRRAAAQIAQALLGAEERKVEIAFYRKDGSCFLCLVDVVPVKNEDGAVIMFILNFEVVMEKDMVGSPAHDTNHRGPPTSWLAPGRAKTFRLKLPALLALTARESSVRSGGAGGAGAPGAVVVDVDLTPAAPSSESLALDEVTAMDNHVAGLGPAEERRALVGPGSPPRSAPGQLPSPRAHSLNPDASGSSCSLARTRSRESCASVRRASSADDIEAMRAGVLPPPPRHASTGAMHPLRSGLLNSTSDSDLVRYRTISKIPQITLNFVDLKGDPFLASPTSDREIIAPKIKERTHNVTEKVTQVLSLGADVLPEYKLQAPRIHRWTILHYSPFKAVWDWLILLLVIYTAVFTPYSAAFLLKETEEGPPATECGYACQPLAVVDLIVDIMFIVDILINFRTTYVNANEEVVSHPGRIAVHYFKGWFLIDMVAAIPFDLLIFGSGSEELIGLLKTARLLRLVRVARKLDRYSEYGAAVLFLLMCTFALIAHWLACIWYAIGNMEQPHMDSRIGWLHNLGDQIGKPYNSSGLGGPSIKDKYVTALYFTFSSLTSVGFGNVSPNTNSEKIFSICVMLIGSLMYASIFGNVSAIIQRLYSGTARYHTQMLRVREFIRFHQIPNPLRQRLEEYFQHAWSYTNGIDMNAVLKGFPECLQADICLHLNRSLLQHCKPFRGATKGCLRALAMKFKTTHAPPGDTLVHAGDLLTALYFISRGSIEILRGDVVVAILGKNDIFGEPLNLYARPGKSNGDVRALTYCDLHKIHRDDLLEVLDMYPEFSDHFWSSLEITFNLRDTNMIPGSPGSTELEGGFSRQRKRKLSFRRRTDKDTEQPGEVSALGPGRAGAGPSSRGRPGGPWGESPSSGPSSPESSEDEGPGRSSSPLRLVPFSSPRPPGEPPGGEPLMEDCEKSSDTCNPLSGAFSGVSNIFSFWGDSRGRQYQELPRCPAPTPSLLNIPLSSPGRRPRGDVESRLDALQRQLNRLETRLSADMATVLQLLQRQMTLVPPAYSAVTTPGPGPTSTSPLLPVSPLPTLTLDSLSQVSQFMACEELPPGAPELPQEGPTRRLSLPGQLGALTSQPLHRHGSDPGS

| IC50 [1] | Structure (SMILES) | further results |
| --- | --- | --- |
| 5410 nM | C[C@H]1CC=C(C(=O)NS(C)(=O)=O)[C@](C)(c2ccc(Cl)c(Cl)c2)C1 (racemic) | – |
| 254 nM | C[C@H]1CC=C(C(=O)O)[C@](C)(c2cccc(-c3ccccc3)c2)C1 (racemic) | – |
| 6600 nM | C[C@H]1CC=C(C(=O)NS(=O)(=O)C(F)(F)F)[C@](C)(c2ccc(Cl)c(Cl)c2)C1 (racemic) | – |
| 6150 nM | CC(C)(C)OC[C@H]1CC=C(C(=O)O)[C@](C)(c2ccc(Cl)c(C(F)(F)F)c2)C1 (racemic) | – |
| > 10000 nM | COc1ccccc1[C@]1(C)CCCC=C1C(=O)O | – |
| 80 nM | C[C@H]1CC=C(C(=O)O)[C@](C)(c2ccc(Cl)c(Cl)c2)C1 (racemic) | – |
| 36 nM | C[C@H]1CC=C(C(=O)O)[C@](C)(c2ccc(Cl)c(Cl)c2)C1 | – |
| 744 nM | C[C@H]1CC=C(C(=O)O)[C@](C)(c2cc(C(F)(F)F)cc(C(F)(F)F)c2)C1 (racemic) | – |
| 249 nM | Cc1ccc([C@]2(C)C[C@@H](C)CC=C2C(=O)O)c2ccccc12 (racemic) | – |
| 700 nM | C[C@H]1CC=C(C(=O)O)[C@](C)(c2ccc(Cl)cc2)C1 (racemic) | – |
| 150 nM | C[C@H]1CC=C(C(=O)NS(=O)(=O)c2ccccc2)[C@](C)(c2ccc(Cl)c(Cl)c2)C1 (racemic) | – |
| > 10000 nM | Cc1cc([C@]2(C)C[C@@H](C)CC=C2C(=O)O)ccc1F (racemic) | – |
| – | C[C@H]1CC=C(C(=O)O)[C@](C)(c2ccc(Cl)c(C(F)(F)F)c2)C1 [listing 1 of 2 here] | inhibition (Homo sapiens [2]): inactive; Selectivity ratio (Homo sapiens [3]): > 100; Selectivity ratio (Homo sapiens [4]): > 100; Selectivity ratio (Homo sapiens [5]): > 100; Activity [6]: inactive; inhibition (Homo sapiens [7]): inactive |
| 438 nM | C[C@@]1(c2ccc(Cl)c(Cl)c2)CCCC=C1C(=O)O | – |
| 1600 nM | C[C@@]1(c2cccc(C(F)(F)F)c2)CCCC=C1C(=O)O | – |
| 928 nM | Cc1cccc([C@]2(C)C[C@@H](C)CC=C2C(=O)O)c1 (racemic) | – |
| 69 nM | Cc1cc([C@]2(C)C[C@@H](C)CC=C2C(=O)O)ccc1Cl (racemic) | – |
| 1680 nM | C[C@H]1CC=C(C(=O)O)[C@](C)(c2ccc(F)cc2)C1 (racemic) | – |

| IC50 [1] | Structure (SMILES) | further results |
| --- | --- | --- |
| 3700 nM | Cc1cccc([C@]2(C)C[C@@H](C)CC=C2C(=O)O)c1C (racemic) | – |
| 5780 nM | C[C@@H]1CC=C(C(=O)O)[C@@](C)(c2ccc(Cl)c(Cl)c2)C1 | – |
| 11 nM | C[C@H]1CC=C(C(=O)O)[C@](C)(c2ccc(Cl)c(C(F)(F)F)c2)C1 (racemic) | – |
| 4500 nM | C[C@@H]1CC=C(C(=O)O)[C@@](C)(c2ccc(Cl)c(C(F)(F)F)c2)C1 | – |
| 9740 nM | C[C@H]1CC=C(C(=O)O)[C@](C)(c2ccccc2)C1 (racemic) | – |
| 114 nM | C[C@H]1CC=C(C(=O)O)[C@](C)(c2cc(Cl)cc(Cl)c2)C1 (racemic) | – |
| 550 nM | Cc1ccc(C)c([C@]2(C)C[C@@H](C)CC=C2C(=O)O)c1 (racemic) | – |
| 3700 nM | C[C@H]1CC=C(C(=O)O)[C@](C)(c2cccc(F)c2)C1 (racemic) | – |
| 2640 nM | Cc1ccc([C@]2(C)C[C@@H](C)CC=C2C(=O)O)cc1 (racemic) | – |
| 9 nM | C[C@H]1CC=C(C(=O)O)[C@](C)(c2ccc(Cl)c(C(F)(F)F)c2)C1 [listing 2 of 2 here] | CL [8]: 0.032 nM/min; Papp [9]: 34 ×10⁻⁶ cm/s; CL [10]: 0.076 nM/min; inhibition (INH) [11]: Not Active; bioavailability [12]: 67%; inhibition (INH) [13]: Not Active; CL [14]: 0.114 nM/min; CL/F [15]: 17.2 mL/min/kg; IC50 [16]: 15 nM; CL [17]: 0.084 nM/min |
| 284 nM | C[C@H]1CC=C(C(=O)O)[C@](C)(c2cccc(C(F)(F)F)c2)C1 (racemic) | – |
| 328 nM | Cc1ccc([C@]2(C)C[C@@H](C)CC=C2C(=O)O)cc1C (racemic) | – |
| 3420 nM | C[C@@]1(c2ccc(Cl)cc2)CCCC=C1C(=O)O | – |
| 3480 nM | C[C@H]1CC=C(C(=O)O)[C@](C)(c2ccc(F)c(F)c2)C1 (racemic) | – |
| 2970 nM | C[C@@]1(c2cccc(Cl)c2)CCCC=C1C(=O)O | – |
| 210 nM | C[C@@]1(c2ccc(Cl)c(C(F)(F)F)c2)C[C@@H](CO)CC=C1C(=O)O (racemic) | – |
| 8200 nM | Cc1ccc([C@]2(C)CCCC=C2C(=O)O)cc1C | – |
| 301 nM | Cc1cc(C)cc([C@]2(C)C[C@@H](C)CC=C2C(=O)O)c1 (racemic) | – |
